Test results from ChEMBL document CHEMBL1143579, “Synthesis and pharmacology of N1-substituted piperazine-2,3-dicarboxylic acid derivatives acting as NMDA receptor antagonists” (J Med Chem, 2005).

Assays:
[1] = target: Glutamate NMDA receptor; Grin1/Grin2b (Rattus norvegicus, UniProt P35439+Q00960); assay: Inhibitory constant against (S)-glutamate and glycine evoked currents mediated by N-methyl-D-aspartate glutamate receptor NR1a/NR2B expressed in Xenopus oocytes; type: cell-based, Oocyte
How it was run: (§1)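 Xenopus laevis oocytes were injected with NR1a and NR2 subunit RNA (1:3 molar ratio, 15-30 ng total) and held in ND-96 at 17 °C for 1-5 days. Currents were recorded by two-microelectrode voltage clamp at a holding potential of […] in 116 mM NaCl, 2 mM KCl, 2 mM BaCl2, 5 mM HEPES, pH 7.4. The steady plateau response to bath-applied 10 µM L-glutamate plus 10 µM glycine was measured. Apparent Ki was obtained as IC50(obs)/(1 + [agonist]/EC50).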

[2] = Inhibitory constant against (S)-glutamate and glycine evoked currents mediated by N-methyl-D-aspartate glutamate receptor NR1a/NR2D expressed in Xenopus oocytes; type: cell-based, Rattus norvegicus; settings: oocyte
How it was run: (§2)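 Xenopus laevis oocytes were injected with NR1a and NR2 subunit RNA (1:3 molar ratio, 15-30 ng total) and held in ND-96 at 17 °C for 1-5 days. The steady plateau response to bath-applied 10 µM L-glutamate plus 10 µM glycine was measured. Apparent Ki was obtained as IC50(obs)/(1 + [agonist]/EC50).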

[3] = target: Glutamate NMDA receptor; Grin1/Grin2a (Rattus norvegicus, UniProt P35439+Q00959); assay: Inhibitory constant against (S)-glutamate and glycine evoked currents mediated by N-methyl-D-aspartate glutamate receptor NR1a/NR2A expressed in Xenopus oocytes; type: cell-based, Oocyte; how it was run: as §2
Sequence of Glutamate NMDA receptor; Grin1/Grin2a (Q00959 whole entry, other chains not shown): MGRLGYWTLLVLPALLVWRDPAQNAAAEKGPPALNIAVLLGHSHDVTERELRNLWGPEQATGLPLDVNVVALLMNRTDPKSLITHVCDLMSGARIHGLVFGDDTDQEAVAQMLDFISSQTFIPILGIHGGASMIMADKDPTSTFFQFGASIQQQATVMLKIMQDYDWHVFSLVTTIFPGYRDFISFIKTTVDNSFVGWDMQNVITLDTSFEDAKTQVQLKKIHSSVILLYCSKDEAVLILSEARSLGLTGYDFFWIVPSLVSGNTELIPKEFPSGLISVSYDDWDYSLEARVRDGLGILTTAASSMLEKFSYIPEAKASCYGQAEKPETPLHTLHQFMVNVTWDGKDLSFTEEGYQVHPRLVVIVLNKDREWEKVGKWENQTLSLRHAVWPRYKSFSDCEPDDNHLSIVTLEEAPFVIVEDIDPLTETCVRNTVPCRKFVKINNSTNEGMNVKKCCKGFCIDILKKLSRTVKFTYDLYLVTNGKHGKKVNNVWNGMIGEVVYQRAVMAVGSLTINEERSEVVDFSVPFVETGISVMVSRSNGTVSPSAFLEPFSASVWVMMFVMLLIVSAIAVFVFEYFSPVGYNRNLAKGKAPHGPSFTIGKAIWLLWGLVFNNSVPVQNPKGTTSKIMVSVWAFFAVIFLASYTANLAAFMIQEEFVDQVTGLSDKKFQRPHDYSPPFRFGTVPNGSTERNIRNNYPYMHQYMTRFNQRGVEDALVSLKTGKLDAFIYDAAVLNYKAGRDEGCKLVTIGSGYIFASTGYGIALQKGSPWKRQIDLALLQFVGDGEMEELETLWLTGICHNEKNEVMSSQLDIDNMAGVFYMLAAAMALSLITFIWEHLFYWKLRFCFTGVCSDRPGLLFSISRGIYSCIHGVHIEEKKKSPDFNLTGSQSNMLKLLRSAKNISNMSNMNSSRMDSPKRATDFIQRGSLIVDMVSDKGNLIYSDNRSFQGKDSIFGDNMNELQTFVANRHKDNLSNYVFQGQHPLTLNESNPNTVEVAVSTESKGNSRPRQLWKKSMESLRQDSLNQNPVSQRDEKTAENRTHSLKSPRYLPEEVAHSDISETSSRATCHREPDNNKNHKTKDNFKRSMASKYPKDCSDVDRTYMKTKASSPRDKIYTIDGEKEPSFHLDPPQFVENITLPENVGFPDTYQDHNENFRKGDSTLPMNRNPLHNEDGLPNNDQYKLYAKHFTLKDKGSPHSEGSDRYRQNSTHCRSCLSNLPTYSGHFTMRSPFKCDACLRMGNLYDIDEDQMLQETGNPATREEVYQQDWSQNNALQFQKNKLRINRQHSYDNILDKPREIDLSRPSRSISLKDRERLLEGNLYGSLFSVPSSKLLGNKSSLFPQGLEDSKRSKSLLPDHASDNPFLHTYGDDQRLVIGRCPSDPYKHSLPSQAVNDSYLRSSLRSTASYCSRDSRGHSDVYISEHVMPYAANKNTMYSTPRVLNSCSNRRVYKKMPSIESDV

[4] = target: Glutamate NMDA receptor; Grin1/Grin2c (Rattus norvegicus, UniProt P35439+Q00961); assay: Inhibitory constant against (S)-glutamate and glycine evoked currents mediated by N-methyl-D-aspartate glutamate receptor NR1a/NR2C expressed in Xenopus oocytes; type: cell-based, Oocyte; how it was run: as §1
Sequence of Glutamate NMDA receptor; Grin1/Grin2c (Q00961 whole entry, other chains not shown): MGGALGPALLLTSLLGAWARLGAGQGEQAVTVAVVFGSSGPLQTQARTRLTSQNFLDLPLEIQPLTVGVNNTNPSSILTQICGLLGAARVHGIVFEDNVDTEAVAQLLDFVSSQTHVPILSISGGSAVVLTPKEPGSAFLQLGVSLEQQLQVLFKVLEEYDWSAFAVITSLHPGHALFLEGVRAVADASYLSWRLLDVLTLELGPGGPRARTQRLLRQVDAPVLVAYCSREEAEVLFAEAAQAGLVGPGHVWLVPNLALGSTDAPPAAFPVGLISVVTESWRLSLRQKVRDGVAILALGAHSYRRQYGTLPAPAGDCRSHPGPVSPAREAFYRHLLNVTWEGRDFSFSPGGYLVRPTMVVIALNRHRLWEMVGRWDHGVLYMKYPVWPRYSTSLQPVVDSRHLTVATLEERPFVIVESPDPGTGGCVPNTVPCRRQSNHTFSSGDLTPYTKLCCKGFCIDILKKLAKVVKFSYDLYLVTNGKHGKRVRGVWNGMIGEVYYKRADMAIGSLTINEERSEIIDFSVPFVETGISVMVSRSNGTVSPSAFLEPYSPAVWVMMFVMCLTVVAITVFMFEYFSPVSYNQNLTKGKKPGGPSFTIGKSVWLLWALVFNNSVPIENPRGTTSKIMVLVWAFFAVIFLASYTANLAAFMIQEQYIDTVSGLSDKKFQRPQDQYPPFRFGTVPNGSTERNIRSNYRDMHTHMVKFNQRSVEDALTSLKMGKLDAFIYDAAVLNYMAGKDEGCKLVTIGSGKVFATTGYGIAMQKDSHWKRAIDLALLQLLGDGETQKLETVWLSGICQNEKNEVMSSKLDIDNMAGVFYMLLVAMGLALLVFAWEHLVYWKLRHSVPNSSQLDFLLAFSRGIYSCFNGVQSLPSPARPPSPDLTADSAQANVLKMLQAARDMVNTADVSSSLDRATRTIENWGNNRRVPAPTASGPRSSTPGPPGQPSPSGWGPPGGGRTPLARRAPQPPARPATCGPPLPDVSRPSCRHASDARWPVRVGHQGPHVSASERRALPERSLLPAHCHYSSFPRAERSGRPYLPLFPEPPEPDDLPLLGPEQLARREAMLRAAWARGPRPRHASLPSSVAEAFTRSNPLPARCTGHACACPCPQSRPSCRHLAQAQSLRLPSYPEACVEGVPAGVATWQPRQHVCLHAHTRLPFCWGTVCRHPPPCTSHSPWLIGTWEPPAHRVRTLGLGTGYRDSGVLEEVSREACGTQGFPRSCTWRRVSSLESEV

Sequence of Glutamate NMDA receptor; Grin1/Grin2b (Q00960 whole entry, other chains not shown): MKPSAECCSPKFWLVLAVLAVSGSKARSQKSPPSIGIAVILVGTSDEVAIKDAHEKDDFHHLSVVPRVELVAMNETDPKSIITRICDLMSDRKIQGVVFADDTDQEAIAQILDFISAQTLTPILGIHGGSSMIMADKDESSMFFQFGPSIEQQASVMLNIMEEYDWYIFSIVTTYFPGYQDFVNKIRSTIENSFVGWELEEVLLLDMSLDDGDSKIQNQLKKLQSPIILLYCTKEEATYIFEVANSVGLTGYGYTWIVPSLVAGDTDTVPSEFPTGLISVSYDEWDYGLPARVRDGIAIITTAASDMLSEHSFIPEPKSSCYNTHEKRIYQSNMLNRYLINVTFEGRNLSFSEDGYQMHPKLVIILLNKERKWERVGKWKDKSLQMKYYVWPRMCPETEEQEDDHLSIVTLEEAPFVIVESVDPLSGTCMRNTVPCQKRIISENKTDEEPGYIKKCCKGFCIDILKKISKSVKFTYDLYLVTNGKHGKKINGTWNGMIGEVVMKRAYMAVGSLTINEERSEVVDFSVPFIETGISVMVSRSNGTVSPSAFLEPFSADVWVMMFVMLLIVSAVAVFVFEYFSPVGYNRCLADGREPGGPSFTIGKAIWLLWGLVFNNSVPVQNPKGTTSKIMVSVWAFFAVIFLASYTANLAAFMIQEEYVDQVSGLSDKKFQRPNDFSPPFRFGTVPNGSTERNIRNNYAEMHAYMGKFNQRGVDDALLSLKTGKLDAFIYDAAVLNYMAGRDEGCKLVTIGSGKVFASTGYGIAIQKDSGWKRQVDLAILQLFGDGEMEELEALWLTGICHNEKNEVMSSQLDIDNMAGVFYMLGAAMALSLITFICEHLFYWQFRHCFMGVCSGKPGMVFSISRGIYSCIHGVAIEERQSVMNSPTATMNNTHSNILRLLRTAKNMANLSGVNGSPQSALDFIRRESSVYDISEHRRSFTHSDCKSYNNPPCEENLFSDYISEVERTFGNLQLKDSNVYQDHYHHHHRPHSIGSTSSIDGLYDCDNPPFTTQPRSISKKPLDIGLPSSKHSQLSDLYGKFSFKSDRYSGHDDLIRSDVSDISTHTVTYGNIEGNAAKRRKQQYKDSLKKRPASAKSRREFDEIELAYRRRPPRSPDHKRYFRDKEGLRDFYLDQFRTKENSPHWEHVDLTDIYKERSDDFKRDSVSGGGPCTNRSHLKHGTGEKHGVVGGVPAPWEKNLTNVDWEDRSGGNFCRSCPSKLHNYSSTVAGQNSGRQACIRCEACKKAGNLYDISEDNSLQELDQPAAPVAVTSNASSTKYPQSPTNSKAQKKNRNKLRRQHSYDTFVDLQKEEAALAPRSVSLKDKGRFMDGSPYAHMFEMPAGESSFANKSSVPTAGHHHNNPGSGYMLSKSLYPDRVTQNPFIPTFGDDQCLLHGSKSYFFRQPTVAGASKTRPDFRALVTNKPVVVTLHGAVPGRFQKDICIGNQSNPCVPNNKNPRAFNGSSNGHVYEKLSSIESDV

Ki [1] | Ki [2] | Ki [3] | Ki [4] | Compound
16.2 µM | 10.9 µM | 13.6 µM | 8.67 µM | O=C(O)[C@H]1NCCN(S(=O)(=O)c2ccc(-c3ccccc3)cc2)[C@H]1C(=O)O
0.3 µM | 1.94 µM | 0.84 µM | 0.85 µM | O=C(O)[C@H]1NCCN(C(=O)/C=C/c2ccc3ccccc3c2)[C@H]1C(=O)O
18.2 µM | – | – | 3.89 µM | O=C(O)[C@H]1NCCN(C(=O)c2ccc3ccccc3c2)[C@H]1C(=O)O
2.15 µM | 1.03 µM | 3.88 µM | 0.66 µM | O=C(O)[C@H]1NCCN(C(=O)c2ccc3c(c2)CCc2cc(Br)ccc2-3)[C@H]1C(=O)O
3.25 µM | 2.17 µM | – | 1.17 µM | O=C(O)[C@H]1NCCN(C(=O)c2ccc3c(c2)Cc2ccccc2-3)[C@H]1C(=O)O
0.067 µM | 0.037 µM | 0.0054 µM | 0.0116 µM | C[C@H](NC(c1cccc2nc(O)c(O)nc12)P(=O)(O)O)c1ccc(Br)cc1 (stereo partly specified)
18 µM | 59.7 µM | 13.2 µM | 27 µM | O=C(O)[C@H]1NCCN(C(=O)/C=C/c2ccccc2)[C@H]1C(=O)O
9.36 µM | 6.45 µM | 7.97 µM | 4.42 µM | O=C1c2ccccc2-c2ccc(C(=O)N3CCN[C@H](C(=O)O)[C@@H]3C(=O)O)cc21
0.76 µM | 0.57 µM | 1.54 µM | 0.29 µM | O=C(O)[C@H]1NCCN(C(=O)c2ccc3c(c2)CCc2ccccc2-3)[C@H]1C(=O)O
22.1 µM | 12.9 µM | 42.9 µM | 8.49 µM | O=C(O)[C@H]1NCCN(C(=O)c2ccc(-c3ccccc3Br)cc2)[C@H]1C(=O)O
13.4 µM | 8.02 µM | 8.78 µM | 7.38 µM | O=C(O)[C@H]1NCCN(C(=O)c2ccc(-c3ccc(F)cc3)cc2)[C@H]1C(=O)O
0.27 µM | 1.99 µM | 0.041 µM | 0.63 µM | O=C(O)[C@H]1CN(CCCP(=O)(O)O)CCN1

Compound | Ki [1] | Ki [2] | Ki [3] | Ki [4]
O=C(O)[C@H]1NCCN(C(=O)c2ccccc2)[C@H]1C(=O)O | > 100 µM | > 100 µM | > 100 µM | > 100 µM
O=C(O)[C@H]1NCCN(C(=O)c2ccc3ccc4ccccc4c3c2)[C@H]1C(=O)O | 19.3 µM | 2.78 µM | 14.2 µM | 4.22 µM
O=C(O)[C@H]1NCCN(C(=O)c2ccc3c(ccc4cc(Br)ccc43)c2)[C@H]1C(=O)O | 0.25 µM | 0.15 µM | 0.32 µM | 0.0994 µM
O=C(O)[C@H]1NCCN(Cc2ccc3c(ccc4ccccc43)c2)[C@H]1C(=O)O | 10.2 µM | 3.18 µM | 11.2 µM | 2.67 µM
N[C@H](CCCCCP(=O)(O)O)C(=O)O | 4.14 µM | 17.1 µM | 0.49 µM | 6.42 µM
O=C(O)[C@H]1NCCN(C(=O)c2ccc(-c3ccccc3)cc2)[C@H]1C(=O)O | 5.01 µM | 4.29 µM | 15.8 µM | 8.98 µM
O=C(O)[C@H]1NCCN(C(=O)c2ccc3c(ccc4ccccc43)c2)[C@H]1C(=O)O | 0.31 µM | 0.125 µM | 0.55 µM | 0.096 µM
O=C(O)[C@@H]1NCCN(C(=O)c2ccc3c(ccc4ccccc43)c2)[C@H]1C(=O)O | 9.08 µM | 6.03 µM | 10.5 µM | 4.88 µM
N[C@H](CCCP(=O)(O)O)C(=O)O | 0.46 µM | 3.71 µM | 0.28 µM | 1.64 µM
